According to ChEMBL document CHEMBL3865825, “Discovery of novel Tetrahydrobenzo[b]thiophene and pyrrole based scaffolds as potent and selective CB2 receptor ligands: The structural elements controlling binding affinity, selectivity and functionality” (Eur J Med Chem, 2016):
The source made the active and inactive calls. The calls are words filed in the database; no cut-off is given here.

Assays:
Cannabinoid receptor 2 [1] = biological target: T1, Cannabinoid receptor 2 (Homo sapiens, UniProt P34972); test: Displacement of [3H]-CP-55940 from human CB2 receptor expressed in HEK293 cell membranes at 1 to 10 uM after 90 mins relative to control
T1 sequence (P34972 whole entry): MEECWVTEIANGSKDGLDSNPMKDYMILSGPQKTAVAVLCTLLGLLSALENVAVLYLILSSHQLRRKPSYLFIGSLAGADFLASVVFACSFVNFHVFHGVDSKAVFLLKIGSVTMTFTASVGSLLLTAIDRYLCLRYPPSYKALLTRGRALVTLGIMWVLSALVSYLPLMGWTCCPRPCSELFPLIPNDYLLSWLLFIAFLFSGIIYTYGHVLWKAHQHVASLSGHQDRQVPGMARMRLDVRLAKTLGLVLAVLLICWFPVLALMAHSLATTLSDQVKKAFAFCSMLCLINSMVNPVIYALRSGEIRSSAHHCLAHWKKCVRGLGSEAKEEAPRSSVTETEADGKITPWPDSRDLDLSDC

Cannabinoid receptor 2 [2] = biological target: T1, Cannabinoid receptor 2; test: Displacement of [3H]-CP-55940 from human CB2 receptor expressed in HEK293 cell membranes after 90 mins by radioligand binding assay
In short: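 Compounds were screened at 1 and 10 µM; those displacing over 50% were run at 0.1nM–10µM. Ki by Cheng-Prusoff from IC50. At least three experiments, duplicate.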

[3] = biological target: Cannabinoid receptor 1 (CB1) (Homo sapiens, UniProt P21554); test: Displacement of [3H]-CP-55940 from human CB1 receptor expressed in HEK293 cell membranes at 1 to 10 uM after 90 mins relative to control; settings: membranes of HEK293 cells expressing human CB1 receptor, probe [3H]-CP-55940
Chain of Cannabinoid receptor 1 (CB1) (P21554 whole entry): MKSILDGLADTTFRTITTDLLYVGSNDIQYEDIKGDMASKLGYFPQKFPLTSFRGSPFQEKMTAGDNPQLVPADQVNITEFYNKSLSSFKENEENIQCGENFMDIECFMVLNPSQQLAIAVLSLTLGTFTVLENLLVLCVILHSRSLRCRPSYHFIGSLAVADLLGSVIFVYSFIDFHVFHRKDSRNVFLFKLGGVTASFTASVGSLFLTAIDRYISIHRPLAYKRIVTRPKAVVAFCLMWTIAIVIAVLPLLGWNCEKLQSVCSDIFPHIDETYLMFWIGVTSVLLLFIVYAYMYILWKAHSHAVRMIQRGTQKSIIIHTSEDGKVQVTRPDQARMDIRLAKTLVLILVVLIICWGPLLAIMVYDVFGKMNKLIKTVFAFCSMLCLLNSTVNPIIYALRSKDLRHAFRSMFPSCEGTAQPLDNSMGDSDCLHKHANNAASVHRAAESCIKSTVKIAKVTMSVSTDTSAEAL

Cannabinoid receptor 1 = Cannabinoid receptor 1 (Homo sapiens, UniProt P21554); test: Displacement of [3H]-CP-55940 from human CB1 receptor expressed in HEK293 cell membranes after 90 mins by radioligand binding assay
Chain of Cannabinoid receptor 1 (P21554 whole entry): as above

HEK293 = test: Selectivity index, ratio of Ki for human CB1 receptor expressed in HEK293 cell membranes to Ki for human CB2 receptor expressed in HEK293 cell membranes; format: cell-based
Cannabinoid receptor 2 [4] = biological target: T1, Cannabinoid receptor 2
Cannabinoid receptor 2 [5] = biological target: T1, Cannabinoid receptor 2; test: Antagonist activity at human CB2 receptor expressed in CHO-K1 cells assessed as increase in NKH-477-induced intracellular cAMP levels preincubated for 15 mins followed by JWH-133 addition after 30 mins by luminescence assay; format: functional, cell-based
Cannabinoid receptor 2 [6] = biological target: T1, Cannabinoid receptor 2; test: Inverse agonist activity at human CB2 receptor expressed in CHO-K1 cells assessed as increase in NKH-477-induced intracellular cAMP levels after 30 mins by luminescence assay; format: functional, cell-based
In short: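 CHO-K1 cells stably overexpressing human CB2, plated 30,000 cells/well and held overnight at 37 °C, 5% CO2. Compounds were added with NKH-477 (water-soluble forskolin analogue; 3x of 25µM solution) for 30 min at 37°C. cAMP was read by enzyme-fragment-complementation chemiluminescence. Values are normalized to NKH-477 alone as 100% response. Three independent experiments, triplicate.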

| Structure (SMILES) | inhibition (Cannabinoid receptor 2 [1]) [%] | Ki (Cannabinoid receptor 2 [2]) [nM] | inhibition at 1.5 h, up to 10 µM [3] [%] | Ki (Cannabinoid receptor 1) [nM] | Ratio Ki (HEK293) | IC50 (Cannabinoid receptor 2 [4]) [nM] | Activity (Cannabinoid receptor 2 [5]) | Activity (Cannabinoid receptor 2 [6]) |
| --- | --- | --- | --- | --- | --- | --- | --- | --- |
| CCOC(=O)c1c(NC(=O)CCc2ccccc2)sc2c1CCCC2 | > 50 | 112 | > 50 | > 10000 | > 89.4 | – | – | – |
| CCc1c(C(=O)NCCc2ccccc2)cc(C)n1-c1ccccc1 | > 50 | 718 | > 50 | > 10000 | > 13.9 | – | – | – |
| CCc1c(C(=O)NC2CCCCC2)cc(C)n1-c1ccccc1 | > 50 | 171 | > 50 | 4570 | > 26.8 | – | – | – |
| CCOC(=O)c1c(NC(=O)C23CC4CC(CC(C4)C2)C3)sc2c1CCCC2 | > 50 | 2.15 | > 50 | 1010 | 469 to 500 | 475 | – | – |
| CCc1c(C(=O)NC23CC4CC(CC(C4)C2)C3)cc(C)n1-c1ccccc1 | > 50 | 6.15 | > 50 | 1200 | 195 to 200 | 398 | Active | Active |
| CCOC(=O)c1c(N)sc2c1CCCC2 | > 50 | > 10000 | > 50 | > 10000 | – | – | – | – |
| CCc1c(C(=O)Nc2cccc3ccccc23)cc(C)n1-c1ccccc1 | > 50 | 20 | > 50 | 505 | 25 | – | – | – |
| Cc1cc(C(=O)NC2CCCCC2)c(C)n1-c1ccccc1 | > 50 | 168 | > 50 | > 10000 | > 59.6 | – | – | – |
| CCOC(=O)c1cc(-c2ccccc2)sc1NC(=O)c1cccc2ccccc12 | > 50 | 59.8 | > 50 | > 10000 | > 167 | – | – | – |
| CCOC(=O)c1cc(-c2ccccc2)sc1NS(=O)(=O)c1cccc2ccccc12 | > 50 | > 10000 | > 50 | > 10000 | – | – | – | – |
| CCOC(=O)c1cc(-c2ccccc2)sc1NS(=O)(=O)c1ccccc1 | > 50 | > 10000 | > 50 | > 10000 | – | – | – | – |
| CCOC(=O)c1cc(-c2ccccc2)sc1NS(=O)(=O)c1ccc(Cl)cc1 | > 50 | > 10000 | > 50 | > 10000 | – | – | – | – |
| CCOC(=O)c1c(NS(=O)(=O)c2cccc3ccccc23)sc2c1CCCC2 | > 50 | 800 | > 50 | > 10000 | > 12.5 | – | – | – |
| Cc1cc(C(=O)NC23CC4CC(CC(C4)C2)C3)c(C)n1-c1ccccc1 | > 50 | 7.59 | > 50 | 518 | 68.3 | 109 | Active | Active |
| CCOC(=O)c1c(NS(=O)(=O)c2ccc(Cl)cc2)sc2c1CCCC2 | > 50 | > 10000 | > 50 | > 10000 | – | – | – | – |
| Cc1cc(C(=O)O)c(C)n1-c1ccccc1 | > 50 | > 10000 | > 50 | > 10000 | – | – | – | – |

| Structure (SMILES) | inhibition (Cannabinoid receptor 2 [1]) [%] | Ki (Cannabinoid receptor 2 [2]) [nM] | inhibition at 1.5 h, up to 10 µM [3] [%] | Ki (Cannabinoid receptor 1) [nM] | Ratio Ki (HEK293) | IC50 (Cannabinoid receptor 2 [4]) [nM] | Activity (Cannabinoid receptor 2 [5]) | Activity (Cannabinoid receptor 2 [6]) |
| --- | --- | --- | --- | --- | --- | --- | --- | --- |
| Cc1cc(C(=O)Nc2cccc3ccccc23)c(C)n1-c1ccccc1 | > 50 | 84.2 | > 50 | 317 | 3.76 | – | – | – |
| Cc1ccc(Cn2nc(C(=O)N[C@@H]3C(C)(C)[C@@H]4CC[C@@]3(C)C4)cc2-c2ccc(Cl)c(C)c2)cc1 | > 50 | – | > 50 | – | – | – | – | – |
| Cc1cc(C(=O)NC(C)c2ccccc2)c(C)n1-c1ccccc1 (configuration not stated) | > 50 | 546 | > 50 | 2620 | 4.8 | – | – | – |
| CCOC(=O)c1cc(-c2ccccc2)sc1N(S(=O)(=O)c1ccc2ccccc2c1)S(=O)(=O)c1ccc2ccccc2c1 | > 50 | > 10000 | > 50 | > 10000 | – | – | – | – |
| CCc1c(C(=O)NC(C)c2ccccc2)cc(C)n1-c1ccccc1 (configuration not stated) | > 50 | 540 | > 50 | 3740 | 6.92 | – | – | – |
| CCc1c(C(=O)O)cc(C)n1-c1ccccc1 | > 50 | > 10000 | > 50 | > 10000 | – | – | – | – |
| CCc1c(C(=O)Nc2ccc3ccccc3c2)cc(C)n1-c1ccccc1 | > 50 | 57 | > 50 | 633 | 11.1 | – | – | – |
| Cc1cc(C(=O)NCCc2ccccc2)c(C)n1-c1ccccc1 | > 50 | 584 | > 50 | 5930 | 10.2 | – | – | – |
| CCOC(=O)c1c(NS(C)(=O)=O)sc2c1CCCC2 | > 50 | > 10000 | > 50 | > 10000 | – | – | – | – |
| Cc1cc(C(=O)Nc2ccc3ccccc3c2)c(C)n1-c1ccccc1 | > 50 | 58.3 | > 50 | 281 | 4.82 | – | – | – |
| CCOC(=O)c1cc(-c2ccccc2)sc1NC(=O)c1ccc2ccccc2c1 | > 50 | > 10000 | > 50 | > 10000 | – | – | – | – |
| CCOC(=O)c1c(NS(=O)(=O)c2ccccc2)sc2c1CCCC2 | > 50 | 1990 | > 50 | > 10000 | > 5.02 | – | – | – |
| CCOC(=O)c1c(NC(=O)c2ccc3ccccc3c2)sc2c1CCCC2 | > 50 | 1790 | > 50 | > 10000 | > 5.6 | – | – | – |
| CCOC(=O)c1c(NC(=O)c2cccc3ccccc23)sc2c1CCCC2 | > 50 | 16.8 | > 50 | 1370 | 80 to 81.7 | – | – | – |
| CCOC(=O)c1cc(-c2ccccc2)sc1NS(C)(=O)=O | > 50 | > 10000 | > 50 | > 10000 | – | – | – | – |
| CCOC(=O)c1c(NS(=O)(=O)c2ccc3ccccc3c2)sc2c1CCCC2 | > 50 | > 10000 | > 50 | > 10000 | – | – | – | – |
